In brackets after ≈: the same amount, converted by molar mass. Activity calls are given as the source filed them. No cut-off for these calls is given here.
Experiments:
Enterococcus faecalis [1] = experiment: Antibacterial activity against Enterococcus faecalis ATCC 29212 after 20 hrs by broth microdilution method; type: functional; conditions: ATCC 29212, 20 h
How it was run: (§1)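 NCCLS broth microdilution in cation-adjusted Mueller–Hinton broth. Serial 2-fold compound dilutions were inoculated with 5 × 10⁴ CFU per 0.1 mL and incubated at 35 °C for 20 h before scoring the MIC.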

Staphylococcus aureus [2] = experiment: Antibacterial activity against methicillin-sensitive […] Staphylococcus aureus ATCC 29213 after 20 hrs by broth microdilution method; type: functional; conditions: ATCC 29213, 20 h; how it was run: as §1
Enterococcus faecalis [3] = experiment: Antibacterial activity against vancomycin-resistant Enterococcus faecalis SR7914 after 20 hrs by broth microdilution method; type: functional; conditions: SR7914, 20 h; how it was run: as §1
Enterococcus faecium [4] = experiment: Antibacterial activity against Enterococcus faecium ATCC 19434 after 20 hrs by broth microdilution method; type: functional; conditions: ATCC 19434, 20 h; how it was run: as §1
HepG2 = experiment: Cytotoxicity against human HepG2 cells after 48 hrs by WST-8 assay; type: cell-based; conditions: HepG2, 48 h
How it was run: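 HepG2 cells in DMEM with 10% FBS were seeded at 1 × 10⁴ cells/well and treated 24 h later with varying concentrations for 48 h. WST-8 reagent was then added for 1.5 h at 37 °C, and absorbance read at 450 nm. Percentage growth inhibition was calculated against untreated cells, and IC50 was derived. Tunicamycin served as positive control.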

[5] = target: T1, Phospho-N-acetylmuramoyl-pentapeptide-transferase (Bacillus subtilis (strain 168), UniProt Q03521); experiment: Noncompetitive inhibition of Bacillus subtilis MraY using […] as substrate after 30 mins by Lineweaver-Burk plot
T1 sequence (Q03521 whole entry): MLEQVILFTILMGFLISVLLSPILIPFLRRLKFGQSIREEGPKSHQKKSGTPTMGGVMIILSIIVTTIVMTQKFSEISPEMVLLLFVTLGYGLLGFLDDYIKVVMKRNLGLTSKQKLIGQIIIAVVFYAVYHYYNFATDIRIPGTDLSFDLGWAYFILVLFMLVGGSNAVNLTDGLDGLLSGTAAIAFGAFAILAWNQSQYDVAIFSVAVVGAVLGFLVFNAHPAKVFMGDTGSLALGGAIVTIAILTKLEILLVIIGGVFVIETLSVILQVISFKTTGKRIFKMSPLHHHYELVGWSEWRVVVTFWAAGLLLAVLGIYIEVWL

[6] = target: T2, Undecaprenyl-phosphate alpha-N-acetylglucosaminyl 1-phosphate transferase (Thermotoga maritima (strain ATCC 43589 / MSB8 / DSM 3109 / JCM 10099), UniProt Q9X1N5); experiment: Inhibition of Thermotoga maritima WecA using radiolabeled UDP-[14C]GlcNAc as substrate after 30 mins
T2 sequence (Q9X1N5 whole entry): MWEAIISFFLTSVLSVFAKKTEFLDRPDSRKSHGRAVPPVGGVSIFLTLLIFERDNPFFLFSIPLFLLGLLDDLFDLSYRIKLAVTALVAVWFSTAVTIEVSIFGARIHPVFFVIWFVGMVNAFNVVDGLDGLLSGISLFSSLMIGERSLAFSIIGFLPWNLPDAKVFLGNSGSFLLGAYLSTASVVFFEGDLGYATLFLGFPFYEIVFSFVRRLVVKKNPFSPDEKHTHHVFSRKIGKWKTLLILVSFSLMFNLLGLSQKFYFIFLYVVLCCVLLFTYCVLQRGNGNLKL
How it was run: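 Purified Thermotoga maritima WecA was assayed at pH 8 (100 mM Tris-HCl, 10 mM MgCl₂, 1.1 mM C₅₅-P, 0.16 mM UDP-[¹⁴C]GlcNAc, 92.7 mM Triton X-100), final concentrations. The reaction was started by enzyme, run 30 min at 65 °C and stopped at 100 °C for 1 min. C₅₅-PP-GlcNAc was separated by TLC and scanned. IC50 was relative to a no-inhibitor control, mean of triplicates.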

Enterococcus faecium [7] = experiment: Antibacterial activity against vancomycin-resistant Enterococcus faecium SR7917 after 20 hrs by broth microdilution method; type: functional; conditions: SR7917, 20 h; how it was run: as §1
Staphylococcus aureus [8] = experiment: Antibacterial activity against methicillin-resistant Staphylococcus aureus isolate SR3637 after 20 hrs by broth microdilution method; type: functional; conditions: isolate SR3637, 20 h; how it was run: as §1
[9] = target: T1, Phospho-N-acetylmuramoyl-pentapeptide-transferase; experiment: Competitive inhibition of Bacillus subtilis MraY using UDP-MurNAc-pentapeptide as substrate after 30 mins by Lineweaver-Burk plot
How it was run: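 B. subtilis MraY was assayed at pH 7.5 (100 mM Tris-HCl, 40 mM MgCl₂, 250 mM NaCl, 8.4 mM N-lauroylsarcosine), started by enzyme and run 30 min at 37 °C. Initial rates were taken at 0.25–1.5 mM UDP-MurNAc-[¹⁴C]pentapeptide, fixed 1 mM C₅₅-P, and several inhibitor levels. Lipid I was separated by TLC and scanned. Ki came from Lineweaver–Burk plots assuming a ping-pong Bi Bi mechanism.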

Bacillus subtilis = experiment: Antibacterial activity against Bacillus subtilis at 64 ug/ml; type: functional, organism-based

Structure (SMILES)	MIC (Enterococcus faecalis [1]) [µg/mL]	MIC (Staphylococcus aureus [2]) [µg/mL]	MIC (Enterococcus faecalis [3]) [µg/mL]	MIC (Enterococcus faecium [4]) [µg/mL]	IC50 (HepG2) [µg/mL]	Ki [5] [µM]	IC50 [6] [µM]	MIC (Enterococcus faecium [7]) [µg/mL]	MIC (Staphylococcus aureus [8]) [µg/mL]	Ki [9] [µM]	Activity (Bacillus subtilis)
CCCCCCCCCCCCCCC[C@@H](NC(=O)[C@@H](NC(=O)N[C@H](C(=O)O)C(C)C)[C@@H]1CCNC(=N)N1)C(=O)NCCCN[C@H](C(=O)O)[C@H](O[C@@H]1O[C@H](CN)[C@@H](O)[C@H]1O)[C@H]1O[C@@H](n2ccc(=O)[nH]c2=O)[C@H](O)[C@@H]1O	2 (≈ 1.87 µM)	2 (≈ 1.87 µM)	4 (≈ 3.74 µM)	0.5 (≈ 0.467 µM)	> 100	0.698	1340	0.25 (≈ 0.234 µM)	4 (≈ 3.74 µM)	0.698	
CC(C)C[C@H](NC(=O)[C@@H](NC(=O)N[C@H](C(=O)O)C(C)C)[C@@H]1CCNC(=N)N1)C(=O)NCCCN[C@H](C(=O)O)[C@H](O[C@@H]1O[C@H](CN)[C@@H](O)[C@H]1O)[C@H]1O[C@@H](n2ccc(=O)[nH]c2=O)[C@H](O)[C@@H]1O [MURAMYCIN D2]	> 64	> 64	> 64	> 64				> 64	> 64		inactive
CC(C)C[C@@H](NC(=O)[C@@H](NC(=O)N[C@H](C(=O)O)C(C)C)[C@@H]1CCN=C(N)N1)C(=O)NCCCN[C@H](C(=O)O)[C@H](O[C@@H]1O[C@H](CN)[C@@H](O)[C@H]1O)[C@H]1O[C@@H](n2ccc(=O)[nH]c2=O)[C@H](O)[C@@H]1O						0.049	1560			0.049	
CCCCCCOc1ccc(-c2ccc([C@H](NC(=O)[C@@H](NC(=O)N[C@H](C(=O)O)C(C)C)[C@@H]3CCNC(=N)N3)C(=O)NCCCN[C@H](C(=O)O)[C@H](O[C@@H]3O[C@H](CN)[C@@H](O)[C@H]3O)[C@H]3O[C@@H](n4ccc(=O)[nH]c4=O)[C@H](O)[C@@H]3O)cc2)cc1	8 (≈ 7.19 µM)	4 (≈ 3.6 µM)	8 (≈ 7.19 µM)	4 (≈ 3.6 µM)	> 100			4 (≈ 3.6 µM)	8 (≈ 7.19 µM)		
CCCCOc1ccc(-c2ccc(CC[C@H](NC(=O)[C@@H](NC(=O)N[C@H](C(=O)O)C(C)C)[C@@H]3CCNC(=N)N3)C(=O)NCCCN[C@H](C(=O)O)[C@H](O[C@@H]3O[C@H](CN)[C@@H](O)[C@H]3O)[C@H]3O[C@@H](n4ccc(=O)[nH]c4=O)[C@H](O)[C@@H]3O)cc2)cc1	16 (≈ 14.4 µM)	16 (≈ 14.4 µM)	64 (≈ 57.5 µM)	16 (≈ 14.4 µM)	> 100			32 (≈ 28.8 µM)	32 (≈ 28.8 µM)		
CC(C)C[C@@H](NC(=O)[C@@H](NC(=O)N[C@H](C(=O)O)C(C)C)[C@@H]1CCNC(=N)N1)C(=O)NCCCN[C@H](C(=O)O)[C@H](O[C@@H]1O[C@H](CN)[C@@H](O)[C@H]1O)[C@H]1O[C@@H](n2ccc(=O)[nH]c2=O)[C@H](O)[C@@H]1O	> 64	> 64	> 64	> 64				> 64	> 64		inactive
CC(C)[C@H](NC(=O)N[C@H](C(=O)N[C@@H](CCCCCCCc1ccc(-c2ccccc2)cc1)C(=O)NCCCN[C@H](C(=O)O)[C@H](O[C@@H]1O[C@H](CN)[C@@H](O)[C@H]1O)[C@H]1O[C@@H](n2ccc(=O)[nH]c2=O)[C@H](O)[C@@H]1O)[C@@H]1CCNC(=N)N1)C(=O)O	4 (≈ 3.6 µM)	4 (≈ 3.6 µM)	16 (≈ 14.4 µM)	4 (≈ 3.6 µM)	> 100			8 (≈ 7.21 µM)	4 (≈ 3.6 µM)		
CCCCCCCCCCCCCCC[C@H](NC(=O)[C@@H](NC(=O)N[C@H](C(=O)O)C(C)C)[C@@H]1CCNC(=N)N1)C(=O)NCCCN[C@H](C(=O)O)[C@H](O[C@@H]1O[C@H](CN)[C@@H](O)[C@H]1O)[C@H]1O[C@@H](n2ccc(=O)[nH]c2=O)[C@H](O)[C@@H]1O	4 (≈ 3.74 µM)	2 (≈ 1.87 µM)	4 (≈ 3.74 µM)	4 (≈ 3.74 µM)		0.247	970	2 (≈ 1.87 µM)	4 (≈ 3.74 µM)	0.247	
